In ChEMBL document CHEMBL4330096, “Discovery of potent and selective 5-azaindazole inhibitors of leucine-rich repeat kinase 2 (LRRK2) - Part 1” (Bioorg Med Chem Lett, 2019):

Assays:
[1] = target: T1, Serine/threonine-protein kinase D1 (Homo sapiens) (UniProt Q15139); test: Inhibition of PKD1 (unknown origin) at 10 uM relative to control
T1 sequence (whole entry): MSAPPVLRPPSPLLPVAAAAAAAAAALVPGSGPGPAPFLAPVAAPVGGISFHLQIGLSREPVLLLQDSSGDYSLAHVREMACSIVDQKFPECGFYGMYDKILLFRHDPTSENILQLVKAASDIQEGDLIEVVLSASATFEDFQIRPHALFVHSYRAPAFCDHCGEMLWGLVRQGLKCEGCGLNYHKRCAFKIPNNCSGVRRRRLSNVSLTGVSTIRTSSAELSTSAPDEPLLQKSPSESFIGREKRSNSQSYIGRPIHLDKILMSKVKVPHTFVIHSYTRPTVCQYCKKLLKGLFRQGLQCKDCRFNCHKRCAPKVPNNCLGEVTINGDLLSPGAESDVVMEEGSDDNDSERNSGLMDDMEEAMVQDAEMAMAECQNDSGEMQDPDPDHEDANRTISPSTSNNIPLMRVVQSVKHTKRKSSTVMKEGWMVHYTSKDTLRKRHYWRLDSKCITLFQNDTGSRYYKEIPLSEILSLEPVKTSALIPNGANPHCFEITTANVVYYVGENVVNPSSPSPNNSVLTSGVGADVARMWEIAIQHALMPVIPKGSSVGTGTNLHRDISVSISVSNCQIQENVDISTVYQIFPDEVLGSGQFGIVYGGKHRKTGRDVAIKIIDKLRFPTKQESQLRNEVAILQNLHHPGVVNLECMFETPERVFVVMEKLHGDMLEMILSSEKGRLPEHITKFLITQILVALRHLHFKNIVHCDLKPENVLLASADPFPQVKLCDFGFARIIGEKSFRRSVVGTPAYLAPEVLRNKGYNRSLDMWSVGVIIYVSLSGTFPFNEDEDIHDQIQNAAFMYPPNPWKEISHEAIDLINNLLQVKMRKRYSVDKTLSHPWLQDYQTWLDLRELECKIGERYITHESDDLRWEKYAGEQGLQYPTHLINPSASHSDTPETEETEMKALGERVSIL
Procedure, shortened: (§1)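 Single-concentration screen of each compound against a 59-protein-kinase panel, run at 10 µM or 1 µM. Activity relative to control is shown as a heat map across the panel.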

[2] = target: Tyrosine-protein kinase SYK (Homo sapiens) (UniProt P43405); test: Inhibition of SYK (unknown origin) at 10 uM relative to control
Procedure, shortened: (§2)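 Single-concentration screen across a panel of 59 protein kinases, with each compound tested at one fixed concentration. The read-out is residual kinase activity relative to control. Panel results are also condensed into a rescaled geometric mean (RGM) selectivity score.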

[3] = target: Insulin-like growth factor 1 receptor (Homo sapiens) (UniProt P08069); test: Inhibition of IGF1R (unknown origin) at 10 uM relative to control
Procedure, shortened: (§3)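 Single-point screen of each compound against a panel of 59 protein kinases, at 1 or 10 μM. The panel data are also summarised as a rescaled geometric mean selectivity score.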

[4] = target: Aurora kinase B (Homo sapiens) (UniProt Q96GD4); test: Inhibition of Aurora B (unknown origin) at 10 uM relative to control; procedure, shortened: as §3
[5] = target: RAC-beta serine/threonine-protein kinase (Homo sapiens) (UniProt P31751); test: Inhibition of PKBb (unknown origin) at 10 uM relative to control; procedure, shortened: as §1
[6] = target: Ribosomal protein S6 kinase beta-1 (Homo sapiens) (UniProt P23443); test: Inhibition of S6K1 (unknown origin) at 10 uM relative to control; procedure, shortened: as §2
[7] = target: T2, Ephrin type-B receptor 3 (Homo sapiens) (UniProt P54753); test: Inhibition of EPHB3 (unknown origin) at 10 uM relative to control; procedure, shortened: as §3
T2 sequence (whole entry): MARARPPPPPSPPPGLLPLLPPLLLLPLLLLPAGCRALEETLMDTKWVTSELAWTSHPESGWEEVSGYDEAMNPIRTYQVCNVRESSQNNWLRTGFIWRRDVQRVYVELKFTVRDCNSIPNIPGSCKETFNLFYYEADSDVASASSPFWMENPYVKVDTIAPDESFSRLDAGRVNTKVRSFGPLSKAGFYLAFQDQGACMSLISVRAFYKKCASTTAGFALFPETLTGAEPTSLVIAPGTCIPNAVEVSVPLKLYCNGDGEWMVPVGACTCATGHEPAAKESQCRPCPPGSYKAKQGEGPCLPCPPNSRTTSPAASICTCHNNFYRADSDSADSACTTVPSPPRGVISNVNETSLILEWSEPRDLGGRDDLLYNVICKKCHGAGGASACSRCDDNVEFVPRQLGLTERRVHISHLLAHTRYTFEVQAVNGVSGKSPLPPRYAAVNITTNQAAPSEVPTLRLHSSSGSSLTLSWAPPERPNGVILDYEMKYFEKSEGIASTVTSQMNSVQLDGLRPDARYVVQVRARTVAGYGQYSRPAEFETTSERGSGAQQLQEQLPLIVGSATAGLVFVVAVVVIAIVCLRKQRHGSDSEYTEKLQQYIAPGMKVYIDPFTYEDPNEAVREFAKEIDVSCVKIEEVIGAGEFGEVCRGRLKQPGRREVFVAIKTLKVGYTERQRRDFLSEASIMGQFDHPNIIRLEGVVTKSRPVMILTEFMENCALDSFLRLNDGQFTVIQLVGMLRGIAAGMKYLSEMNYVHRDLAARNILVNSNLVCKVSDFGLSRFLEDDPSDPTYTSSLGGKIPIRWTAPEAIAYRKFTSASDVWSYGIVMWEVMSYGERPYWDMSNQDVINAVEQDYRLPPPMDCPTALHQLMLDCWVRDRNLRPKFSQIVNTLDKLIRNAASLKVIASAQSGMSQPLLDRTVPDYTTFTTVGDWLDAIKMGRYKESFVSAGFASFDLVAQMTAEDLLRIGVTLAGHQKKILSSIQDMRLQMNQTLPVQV

[8] = target: T3, MAP kinase-activated protein kinase 5 (Homo sapiens) (UniProt Q8IW41); test: Inhibition of PRAK (unknown origin) at 10 uM relative to control; procedure, shortened: as §1
T3 sequence (whole entry): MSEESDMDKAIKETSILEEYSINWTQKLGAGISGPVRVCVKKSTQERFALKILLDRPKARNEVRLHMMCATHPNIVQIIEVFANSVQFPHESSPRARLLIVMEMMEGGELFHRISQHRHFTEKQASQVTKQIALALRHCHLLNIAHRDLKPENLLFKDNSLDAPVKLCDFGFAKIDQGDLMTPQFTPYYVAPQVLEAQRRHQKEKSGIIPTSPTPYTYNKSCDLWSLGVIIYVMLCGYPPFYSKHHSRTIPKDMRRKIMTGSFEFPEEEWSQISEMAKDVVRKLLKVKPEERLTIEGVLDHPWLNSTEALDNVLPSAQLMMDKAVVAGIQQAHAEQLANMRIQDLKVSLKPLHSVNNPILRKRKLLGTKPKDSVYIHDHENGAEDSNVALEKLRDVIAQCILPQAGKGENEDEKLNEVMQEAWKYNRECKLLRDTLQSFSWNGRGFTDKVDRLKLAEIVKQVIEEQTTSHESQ

Homo sapiens = species on record: Homo sapiens; test: Inhibition of VEGFR (unknown origin) at 10 uM relative to control; procedure, shortened: as §2

Sequence of Ribosomal protein S6 kinase beta-1 (Homo sapiens) (P23443 whole entry, looked up): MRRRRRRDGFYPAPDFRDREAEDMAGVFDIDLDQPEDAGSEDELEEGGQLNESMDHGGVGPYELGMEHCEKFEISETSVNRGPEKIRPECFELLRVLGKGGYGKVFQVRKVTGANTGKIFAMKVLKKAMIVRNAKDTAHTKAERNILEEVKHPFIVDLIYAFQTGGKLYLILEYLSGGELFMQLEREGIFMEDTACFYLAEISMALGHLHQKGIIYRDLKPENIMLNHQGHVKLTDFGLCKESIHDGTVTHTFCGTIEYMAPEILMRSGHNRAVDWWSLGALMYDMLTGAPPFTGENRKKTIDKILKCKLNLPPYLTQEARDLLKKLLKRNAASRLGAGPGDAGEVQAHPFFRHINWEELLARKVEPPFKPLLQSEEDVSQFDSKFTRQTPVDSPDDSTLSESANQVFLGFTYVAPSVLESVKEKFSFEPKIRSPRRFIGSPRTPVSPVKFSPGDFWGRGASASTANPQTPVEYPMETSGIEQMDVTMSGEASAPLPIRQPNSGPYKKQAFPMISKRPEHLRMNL
Sequence of Aurora kinase B (Homo sapiens) (Q96GD4 whole entry): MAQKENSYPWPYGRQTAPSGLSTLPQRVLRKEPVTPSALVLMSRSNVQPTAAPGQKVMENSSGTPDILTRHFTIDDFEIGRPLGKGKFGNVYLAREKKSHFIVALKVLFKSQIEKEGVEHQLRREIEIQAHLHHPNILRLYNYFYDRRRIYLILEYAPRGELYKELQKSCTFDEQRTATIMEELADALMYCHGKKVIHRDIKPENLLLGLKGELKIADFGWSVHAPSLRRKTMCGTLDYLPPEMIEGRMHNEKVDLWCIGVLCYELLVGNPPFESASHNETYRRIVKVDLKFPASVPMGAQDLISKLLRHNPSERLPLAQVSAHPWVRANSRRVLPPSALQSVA
Sequence of RAC-beta serine/threonine-protein kinase (Homo sapiens) (P31751 whole entry): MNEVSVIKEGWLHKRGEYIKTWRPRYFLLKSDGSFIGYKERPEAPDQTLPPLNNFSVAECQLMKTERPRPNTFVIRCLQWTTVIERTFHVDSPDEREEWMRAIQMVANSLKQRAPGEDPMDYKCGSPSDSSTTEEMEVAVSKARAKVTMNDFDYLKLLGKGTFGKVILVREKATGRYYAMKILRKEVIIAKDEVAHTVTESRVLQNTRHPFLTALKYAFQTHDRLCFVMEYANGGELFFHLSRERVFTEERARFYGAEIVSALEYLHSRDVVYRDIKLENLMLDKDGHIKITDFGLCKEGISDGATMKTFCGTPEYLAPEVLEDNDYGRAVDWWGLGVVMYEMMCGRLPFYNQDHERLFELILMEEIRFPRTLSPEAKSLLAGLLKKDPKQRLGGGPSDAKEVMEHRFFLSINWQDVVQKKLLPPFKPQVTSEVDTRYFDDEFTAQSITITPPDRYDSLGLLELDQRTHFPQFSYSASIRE
Sequence of Insulin-like growth factor 1 receptor (Homo sapiens) (P08069 31-736 limits assumed): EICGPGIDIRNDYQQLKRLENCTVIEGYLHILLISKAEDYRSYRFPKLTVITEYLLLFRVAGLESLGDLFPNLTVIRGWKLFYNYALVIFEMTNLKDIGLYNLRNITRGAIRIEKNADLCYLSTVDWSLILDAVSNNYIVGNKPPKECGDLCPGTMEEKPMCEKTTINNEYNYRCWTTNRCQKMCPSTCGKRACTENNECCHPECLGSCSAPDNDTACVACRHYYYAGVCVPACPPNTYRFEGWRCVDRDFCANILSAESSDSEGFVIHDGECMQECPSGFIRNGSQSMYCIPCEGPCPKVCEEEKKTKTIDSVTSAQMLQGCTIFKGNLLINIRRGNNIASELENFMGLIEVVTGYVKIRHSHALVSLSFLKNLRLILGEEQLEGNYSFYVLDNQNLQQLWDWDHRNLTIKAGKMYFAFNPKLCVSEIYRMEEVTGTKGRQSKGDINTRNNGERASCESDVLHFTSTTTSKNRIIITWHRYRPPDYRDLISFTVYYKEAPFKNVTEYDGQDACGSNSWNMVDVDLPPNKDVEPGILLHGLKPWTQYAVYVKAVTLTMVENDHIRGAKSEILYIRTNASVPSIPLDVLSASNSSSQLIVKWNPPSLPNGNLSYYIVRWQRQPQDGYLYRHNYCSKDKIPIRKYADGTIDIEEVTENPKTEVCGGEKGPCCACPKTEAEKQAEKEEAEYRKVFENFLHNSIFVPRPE
Sequence of Insulin-like growth factor 1 receptor (Homo sapiens) (P08069 741-1367 limits assumed): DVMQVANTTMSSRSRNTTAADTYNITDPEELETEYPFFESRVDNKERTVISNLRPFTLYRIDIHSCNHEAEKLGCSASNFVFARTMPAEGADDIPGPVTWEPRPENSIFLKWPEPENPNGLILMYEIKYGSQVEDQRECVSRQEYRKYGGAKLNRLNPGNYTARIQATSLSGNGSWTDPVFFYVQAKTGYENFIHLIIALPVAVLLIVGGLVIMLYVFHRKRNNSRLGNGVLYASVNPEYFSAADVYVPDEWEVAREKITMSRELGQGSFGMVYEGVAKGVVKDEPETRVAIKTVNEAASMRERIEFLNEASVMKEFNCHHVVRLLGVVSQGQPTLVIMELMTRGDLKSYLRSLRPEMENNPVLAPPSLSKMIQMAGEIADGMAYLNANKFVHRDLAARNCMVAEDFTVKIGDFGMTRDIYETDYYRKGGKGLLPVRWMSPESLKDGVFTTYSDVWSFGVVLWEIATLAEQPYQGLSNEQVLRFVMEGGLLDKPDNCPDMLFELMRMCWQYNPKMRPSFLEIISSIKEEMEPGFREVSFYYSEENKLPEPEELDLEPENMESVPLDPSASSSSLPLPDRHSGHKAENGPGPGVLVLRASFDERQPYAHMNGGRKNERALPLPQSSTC

What does the source list for `Cc1n[nH]c2ccnc(NC3CCCCC3)c12`?
inhibition [1]: 34%; inhibition [2]: 17%; inhibition [3]: 88%; inhibition [4]: 80%; inhibition [5]: 24%; inhibition [6]: 28%; inhibition [7]: 39%; inhibition [8]: 3%; inhibition (Homo sapiens): 43%

`Cc1n[nH]c2ccnc(Nc3ccc4ncsc4c3)c12` was tested. Which inhibition [2] did it give?
Its inhibition is 0%.

And the inhibition [6]?
Its inhibition is 19%.

And the inhibition [8]?
The inhibition was 10%.

How did the inhibition [1] turn out when `Cc1n[nH]c2ccnc(Nc3ccccc3F)c12` was run?
Its inhibition is 60%.

And the inhibition [2]?
Its inhibition is 0%.

And the inhibition [3]?
Its inhibition is 81%.

And the inhibition [4]?
The inhibition was 80%.

And the inhibition [5]?
The inhibition was 15%.

And the inhibition [6]?
Its inhibition is 36%.

What about the inhibition [7] of the same compound?
The inhibition was 39%.

And the inhibition [8]?
Its inhibition is 11%.

What about the inhibition (Homo sapiens) of the same compound?
The inhibition was 67%.

`Cc1n[nH]c2ccnc(OC3CCCCC3)c12` was tested. Which inhibition [1] did it give?
Its inhibition is 70%.

And the inhibition [2]?
Its inhibition is 16%.

And the inhibition [3]?
Its inhibition is 98%.

And the inhibition [4]?
The inhibition was 88%.

And the inhibition [5]?
The inhibition was 28%.

What about the inhibition [6] of the same compound?
Its inhibition is 78%.

What about the inhibition [7] of the same compound?
Its inhibition is 92%.

And the inhibition [8]?
Its inhibition is 7%.

What about the inhibition (Homo sapiens) of the same compound?
The inhibition was 76%.
